Target: T1, Translocator protein (Rattus norvegicus, UniProt P16257)
Assay: Displacement of [3H]-PK 11195 from peripheral (mitochondrial) benzodiazepine receptor; call rule not given here

T1 sequence (P16257 whole entry, looked up): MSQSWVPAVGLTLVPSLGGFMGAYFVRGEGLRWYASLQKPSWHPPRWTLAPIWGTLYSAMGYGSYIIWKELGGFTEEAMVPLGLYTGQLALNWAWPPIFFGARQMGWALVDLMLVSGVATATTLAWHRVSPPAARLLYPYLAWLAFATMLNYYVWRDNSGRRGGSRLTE

Row | Structure (SMILES) | IC50 [nM]
1 | COc1ccc(C2Sc3ccccc3-n3cccc3C2=O)cc1 (centres undefined) | 2090
2 | CN(C)C(=O)OC1=C(c2ccccc2)Sc2ccccc2-n2cccc21 | 9
3 | COc1ccc(C2=C(OC(=O)N(C)C)c3cccn3-c3cc(C(F)(F)F)ccc3S2)cc1 | 290
4 | O=C1c2cccn2-c2ccccc2SC1c1ccccc1 (centres undefined) | 1220
5 | O=C1c2cccn2-c2ccccc2[S+]([O-])C1c1ccccc1 (centres undefined) | 14700
6 | O=C1CSc2ccccc2-n2cccc21 | > 14000
7 | CC(=O)OC1=C(c2ccccc2)Sc2ccccc2-n2cccc21 | 20
8 | COc1ccc(C2Sc3ccc(C(F)(F)F)cc3-n3cccc3C2=O)cc1 (centres undefined) | 6210
9 | COc1ccc(C2Sc3ccc(Cl)cc3-n3cccc3C2=O)cc1 (centres undefined) | 1410
10 | CCC(=O)OC1=C(c2ccc(OC)cc2)Sc2ccc(C(F)(F)F)cc2-n2cccc21 | 2950
11 | COc1ccc(C2=C(OC(C)=O)c3cccn3-c3ccccc3[S+]2[O-])cc1 (centres undefined) | 2090
12 | COc1ccc(C2=C(OS(C)(=O)=O)c3cccn3-c3ccccc3S2)cc1 | 95
13 | COc1ccc(C2C(=O)c3cccn3-c3ccccc3[S+]2[O-])cc1 (centres undefined) | 23000
14 | COc1ccc(C2=C(OC(C)=O)c3cccn3-c3ccccc3S2(=O)=O)cc1 | 640
15 | CCCC(=O)OC1=C(c2ccc(OC)cc2)[S+]([O-])c2ccccc2-n2cccc21 (centres undefined) | 270

Results, then the compound that gave them:

Row | IC50 [nM] | Structure (SMILES)
16 | 1140 | CC(=O)OC1=C(c2ccccc2)S(=O)(=O)c2ccccc2-n2cccc21
17 | 170 | COc1ccc(C2=C(OC(=O)N(C)C)c3cccn3-c3cc(Cl)ccc3S2)cc1
18 | 60 | CS(=O)(=O)OC1=C(c2ccccc2)Sc2ccccc2-n2cccc21
19 | 560 | CC(=O)OC1=C(c2ccccc2)Sc2ccc(Cl)cc2-n2cccc21
20 | 67 | CCC(=O)OC1=C(c2ccccc2)Sc2ccccc2-n2cccc21
21 | 28 | CCCC(=O)OC1=C(c2ccc(OC)cc2)Sc2ccccc2-n2cccc21
22 | 9 | COc1ccc(C2=C(OC(=O)N(C)C)c3cccn3-c3ccccc3S2)cc1
23 | 34 | COc1ccc(C2=C(OC(C)=O)c3cccn3-c3ccccc3S2)cc1
24 | 4530 | COc1ccc(C2=C(OC(C)=O)c3cccn3-c3cc(C(F)(F)F)ccc3S2)cc1
25 | 22 | CCCC(=O)OC1=C(c2ccccc2)Sc2ccccc2-n2cccc21
26 | 820 | CCC(=O)OC1=C(c2ccccc2)Sc2ccc(Cl)cc2-n2cccc21
27 | 650 | COc1ccc(C2=C(OC(C)=O)c3cccn3-c3cc(Cl)ccc3S2)cc1
28 | 48 | CCCCC(=O)OC1=C(c2ccccc2)Sc2ccccc2-n2cccc21
29 | 690 | CC(=O)OC1=C(c2ccccc2)[S+]([O-])c2ccccc2-n2cccc21 (centres undefined)
30 | 1810 | COc1ccc(C2=C(OC(C)=O)c3cccn3-c3cc(OC)ccc3S2)cc1
31 | 30 | CCC(=O)OC1=C(c2ccc(OC)cc2)Sc2ccccc2-n2cccc21
32 | 490 | CCC(=O)OC1=C(c2ccc(OC)cc2)Sc2ccc(Cl)cc2-n2cccc21
33 | 23 | CCCCCC(=O)OC1=C(c2ccccc2)Sc2ccccc2-n2cccc21
34 | 230 | CC(=O)OC1=C(c2ccccc2)Sc2cc(Cl)ccc2-n2cccc21
35 | 20 | COc1ccc(C2=C(OC(C)=O)c3cccn3-c3cccc(Cl)c3S2)cc1
36 | 8 | CC(=O)OC1=C(c2ccccc2)Sc2c(Cl)cccc2-n2cccc21
37 | 240 | COc1ccc(C2=C(OC(C)=O)c3cccn3-c3ccc(Cl)cc3S2)cc1

Target: T1, Translocator protein
Assay: Displacement of [3H]-PK 11195 from peripheral (mitochondrial) benzodiazepine receptor (inactive)
How it was run: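 Male CD rat cortex (about 150 g) homogenized in ice-cold 50 mM PBS, pH 7.4, spun at 50000g for 10 min, and washed three times. 10 mg original wet tissue incubated with 1 nM [3H]PK 11195 and 8–12 drug concentrations (highest 10^-5 M) for 120 min at 4 °C. Nonspecific binding with 1 μM PK 11195. GF/B filtration, scintillation counting, triplicate points, IC50 by nonlinear curve fitting.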

Row | IC50 | Structure (SMILES)
38 | Not Active | COc1ccc(C2=C(OC(=O)c3c(OC)cc(OC)cc3OC)c3cccn3-c3cc(C(F)(F)F)ccc3S2)cc1
39 | Not Active | COc1ccc(C2=C(OC(=O)c3c(OC)cc(OC)cc3OC)c3cccn3-c3cc(Cl)ccc3S2)cc1
40 | Not Active | COc1ccc(C2=C(OC(=O)c3cccnc3)c3cccn3-c3ccccc3S2)cc1
41 | Not Active | O=C1c2cccn2-c2ccccc2S(=O)(=O)C1c1ccccc1 (centres undefined)
42 | Not Active | COc1ccc(C2=C(OC(=O)c3ccncc3)c3cccn3-c3ccccc3S2)cc1
43 | Not Active | COc1ccc(C2=C(OC(=O)c3c(OC)cc(OC)cc3OC)c3cccn3-c3ccccc3S2)cc1
44 | Not Active | COc1ccc([C@H]2Sc3ccccc3-n3cccc3[C@H]2OC(C)=O)cc1

Reference: ChEMBL document CHEMBL1127506, “Novel ligands specific for mitochondrial benzodiazepine receptors: 6-arylpyrrolo[2,1-d][1,5]benzothiazepine derivatives. Synthesis, structure-activity relationships, and molecular modeling studies” (J Med Chem, 1994)
